# Measured values reported in ChEMBL document CHEMBL5724801, “EUbOPEN Chemogenomics Library - Multiplex” (2024).
# Values joined by “and” are separate entries in the source; they are usually repeats but may differ in a detail not shown here. Identical values can stand only once.
# Tested on: Fibroblast
# Assay: Multiplex assay against human fibroblast
# Assay type: toxicity, cell-based
# Summary of the method: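 At seeding, live cells were stained with Hoechst33342, BioTracker Green Microtubule Cytoskeleton Dye, MitoTracker Red and Annexin V Alexa Fluor 680. After compound addition they were imaged on a CQ1 microscope at 37°C and 5% CO2, and CellPathfinder machine-learning gating sorted them into Hoechst high-intensity objects or normal cells, with normal cells further split into healthy, pyknosed or fragmented nuclei and pyknosed cells into mitotic or apoptotic. Tubulin, mitochondrial-mass and membrane-permeability phenotypes are given as per cents of cells with healthy nuclei.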
# [1] = 12 h, 1 µM, compound concentration 1 uM
# [2] = 12 h, 10 µM, compound concentration 10 uM
# [3] = 24 h, 1 µM, compound concentration 1 uM
# [4] = 24 h, 10 µM, compound concentration 10 uM
# [5] = 48 h, 1 µM, compound concentration 1 uM
# [6] = 48 h, 10 µM, compound concentration 10 uM
smiles,measurement,setting,value
C[C@H]1[C@H]2CC[C@H]3[C@@H]4CC=C5C[C@@H](N(C)C)CC[C@]5(C)[C@H]4CC[C@]23CN1C [CONESSINE],Population Apoptotic (%),[1],45% and 29%
same,Population Fragmented Nuclei (%),[1],15% and 33%
same,Population Healthy Nuclei (%),[1],73% and 41%
same,Population Hoechst High Intensity Objects (%),[1],1% and 2%
same,Population Membrane Permeable-Phenotype (%),[1],0% and 7%
same,Population Mitochondria Different-Phenotype (%),[1],8% and 2%
same,Population Mitotic Cells (%),[1],55% and 70%
same,Population Normal (%),[1],98% and 97%
same,Population Pyknosed Nuclei (%),[1],11% and 24%
same,Population Tubulin-Different-Phenotype (%),[1],19% and 46%
same,Total Cell Count,[1],174 and 101
same,Population Apoptotic (%),[2],37% and 43%
same,Population Fragmented Nuclei (%),[2],26%
same,Population Healthy Nuclei (%),[2],60% and 45%
same,Population Hoechst High Intensity Objects (%),[2],3%
same,Population Membrane Permeable-Phenotype (%),[2],5% and 8%
same,Population Mitochondria Different-Phenotype (%),[2],10% and 4%
same,Population Mitotic Cells (%),[2],62% and 56%
same,Population Normal (%),[2],96%
same,Population Pyknosed Nuclei (%),[2],13% and 28%
same,Population Tubulin-Different-Phenotype (%),[2],32% and 58%
same,Total Cell Count,[2],189 and 110
same,Population Apoptotic (%),[3],43% and 40%
same,Population Fragmented Nuclei (%),[3],13% and 27%
same,Population Healthy Nuclei (%),[3],73% and 48%
same,Population Hoechst High Intensity Objects (%),[3],2% and 4%
same,Population Mitochondria Different-Phenotype (%),[3],4% and 6%
same,Population Mitotic Cells (%),[3],56% and 59%
same,Population Normal (%),[3],97% and 95%
same,Population Pyknosed Nuclei (%),[3],13% and 24%
same,Population Tubulin-Different-Phenotype (%),[3],22% and 61%
same,Total Cell Count,[3],175 and 95
same,Population Apoptotic (%),[4],64% and 36%
same,Population Fragmented Nuclei (%),[4],28%
same,Population Healthy Nuclei (%),[4],61% and 39%
same,Population Hoechst High Intensity Objects (%),[4],3% and 2%
same,Population Membrane Permeable-Phenotype (%),[4],1% and 7%
same,Population Mitochondria Different-Phenotype (%),[4],7%
same,Population Mitotic Cells (%),[4],35% and 63%
same,Population Normal (%),[4],96% and 97%
same,Population Tubulin-Different-Phenotype (%),[4],27% and 60%
same,Total Cell Count,[4],190 and 106
same,Population Apoptotic (%),[5],50% and 47%
same,Population Fragmented Nuclei (%),[5],17% and 37%
same,Population Healthy Nuclei (%),[5],73% and 45%
same,Population Hoechst High Intensity Objects (%),[5],5% and 0%
same,Population Membrane Permeable-Phenotype (%),[5],0% and 17%
same,Population Mitochondria Different-Phenotype (%),[5],3% and 8%
same,Population Mitotic Cells (%),[5],50% and 52%
same,Population Normal (%),[5],94% and 99%
same,Population Pyknosed Nuclei (%),[5],9% and 16%
same,Population Tubulin-Different-Phenotype (%),[5],27% and 63%
same,Total Cell Count,[5],178 and 104
same,Population Apoptotic (%),[6],66% and 27%
same,Population Fragmented Nuclei (%),[6],26% and 29%
same,Population Healthy Nuclei (%),[6],62% and 48%
same,Population Hoechst High Intensity Objects (%),[6],6% and 2%
same,Population Membrane Permeable-Phenotype (%),[6],0% and 8%
same,Population Mitochondria Different-Phenotype (%),[6],4% and 6%
same,Population Mitotic Cells (%),[6],33% and 72%
same,Population Normal (%),[6],93% and 97%
same,Population Pyknosed Nuclei (%),[6],10% and 22%
same,Population Tubulin-Different-Phenotype (%),[6],25% and 62%
same,Total Cell Count,[6],190 and 102
C[C@H](N)COC(=O)[C@@H](CCCCN)NC(=O)Cc1c(-c2ccc3ccccc3c2)[nH]c2c1ccc1ccccc12,Population Apoptotic (%),[1],32% and 50%
same,Population Fragmented Nuclei (%),[1],18% and 25%
same,Population Healthy Nuclei (%),[1],65% and 51%
same,Population Hoechst High Intensity Objects (%),[1],1% and 4%
same,Population Membrane Permeable-Phenotype (%),[1],0% and 5%
same,Population Mitochondria Different-Phenotype (%),[1],7% and 4%
same,Population Mitotic Cells (%),[1],67% and 50%
same,Population Normal (%),[1],98% and 95%
same,Population Pyknosed Nuclei (%),[1],15% and 23%
same,Population Tubulin-Different-Phenotype (%),[1],32% and 36%
same,Total Cell Count,[1],179 and 170
same,Population Apoptotic (%),[2],43% and 62%
same,Population Fragmented Nuclei (%),[2],13% and 32%
same,Population Healthy Nuclei (%),[2],69% and 50%
same,Population Hoechst High Intensity Objects (%),[2],2% and 7%
same,Population Membrane Permeable-Phenotype (%),[2],1% and 5%
same,Population Mitochondria Different-Phenotype (%),[2],8% and 6%
same,Population Mitotic Cells (%),[2],56% and 37%
same,Population Normal (%),[2],97% and 92%
same,Population Pyknosed Nuclei (%),[2],16% and 17%
same,Population Tubulin-Different-Phenotype (%),[2],33% and 47%
same,Total Cell Count,[2],183 and 167
same,Population Apoptotic (%),[3],53% and 29%
same,Population Fragmented Nuclei (%),[3],16% and 25%
same,Population Healthy Nuclei (%),[3],66% and 54%
same,Population Hoechst High Intensity Objects (%),[3],3% and 7%
same,Population Membrane Permeable-Phenotype (%),[3],0% and 3%
same,Population Mitochondria Different-Phenotype (%),[3],5% and 7%
same,Population Mitotic Cells (%),[3],46% and 70%
same,Population Normal (%),[3],96% and 92%
same,Population Pyknosed Nuclei (%),[3],17% and 20%
same,Population Tubulin-Different-Phenotype (%),[3],30% and 39%
same,Total Cell Count,[3],179 and 162
same,Population Apoptotic (%),[4],63% and 50%
same,Population Fragmented Nuclei (%),[4],13% and 36%
same,Population Healthy Nuclei (%),[4],74% and 50%
same,Population Hoechst High Intensity Objects (%),[4],7% and 6%
same,Population Membrane Permeable-Phenotype (%),[4],0% and 5%
same,Population Mitochondria Different-Phenotype (%),[4],5%
same,Population Mitotic Cells (%),[4],36% and 50%
same,Population Normal (%),[4],92% and 93%
same,Population Pyknosed Nuclei (%),[4],11% and 13%
same,Population Tubulin-Different-Phenotype (%),[4],31% and 54%
same,Total Cell Count,[4],171 and 159
same,Population Apoptotic (%),[5],72% and 51%
same,Population Fragmented Nuclei (%),[5],21% and 30%
same,Population Healthy Nuclei (%),[5],65% and 50%
same,Population Hoechst High Intensity Objects (%),[5],5% and 2%
same,Population Membrane Permeable-Phenotype (%),[5],0% and 3%
same,Population Mitochondria Different-Phenotype (%),[5],7% and 6%
same,Population Mitotic Cells (%),[5],27% and 48%
same,Population Normal (%),[5],94% and 97%
same,Population Pyknosed Nuclei (%),[5],12% and 18%
same,Population Tubulin-Different-Phenotype (%),[5],26% and 39%
same,Total Cell Count,[5],186 and 169
same,Population Apoptotic (%),[6],46% and 55%
same,Population Fragmented Nuclei (%),[6],16% and 36%
same,Population Healthy Nuclei (%),[6],68% and 52%
same,Population Hoechst High Intensity Objects (%),[6],9% and 5%
same,Population Membrane Permeable-Phenotype (%),[6],0% and 7%
same,Population Mitochondria Different-Phenotype (%),[6],4% and 8%
same,Population Mitotic Cells (%),[6],53% and 44%
same,Population Normal (%),[6],90% and 94%
same,Population Pyknosed Nuclei (%),[6],15% and 11%
same,Population Tubulin-Different-Phenotype (%),[6],35% and 54%
same,Total Cell Count,[6],185 and 166
